Columns and labels:
[1] = molecular target: Intestinal-type alkaline phosphatase (Bos taurus) (UniProt P19111); assay: Inhibition of bovine intestinal alkaline phosphatase assessed as residual enzyme activity at 0.1 mM in presence of 1% DMSO at pH 10.4 at 37 degC relative to untreated control
In short: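 Screening in 25 mM piperazine, 25 mM glycylglycine, 5 mM MgCl2, 5 µM ZnCl2, pH 10.4, 37 °C. BIAP (0.1–0.3 µg/mL) preincubated 10 min with 0.1 mM compound (final DMSO 1% v/v), no substrate. Reaction started with 0.05 mM pNPP; read at 420 nm (ε 18.6 cm⁻¹ mM⁻¹). Activity given relative to inhibitor-free control; sample-to-sample error 5%.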

Sus scrofa = species: Sus scrofa; assay: Inhibition of porcine kidney tissue non-specific alkaline phosphatase assessed as residual enzyme activity at 0.4 mM in presence of 4% DMSO at pH 10.4 at 37 degC relative to untreated control

Sequence of Intestinal-type alkaline phosphatase (Bos taurus) (P19111 20-506 limits assumed): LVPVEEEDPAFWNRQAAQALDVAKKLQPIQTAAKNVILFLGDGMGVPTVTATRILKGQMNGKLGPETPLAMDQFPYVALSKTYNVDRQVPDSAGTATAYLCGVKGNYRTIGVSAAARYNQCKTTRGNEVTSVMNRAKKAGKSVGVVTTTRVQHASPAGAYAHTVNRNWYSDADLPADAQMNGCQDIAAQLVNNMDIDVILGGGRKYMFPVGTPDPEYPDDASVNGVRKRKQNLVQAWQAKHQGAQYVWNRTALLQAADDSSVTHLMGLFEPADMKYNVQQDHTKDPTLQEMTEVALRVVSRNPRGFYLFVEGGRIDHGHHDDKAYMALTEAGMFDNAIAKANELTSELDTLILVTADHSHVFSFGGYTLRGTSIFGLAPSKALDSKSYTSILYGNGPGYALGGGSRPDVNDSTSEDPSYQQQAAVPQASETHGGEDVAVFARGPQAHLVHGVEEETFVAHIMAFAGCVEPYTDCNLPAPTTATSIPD

Activity [1] [%]	Activity (Sus scrofa) [%]	SMILES
90	–	N#Cc1ccccc1-c1sc2ccccc2c1C#N
96	97	N#Cc1c(-c2ccc(C(F)(F)F)cc2)sc2ccccc12
94	90	FC(F)c1c(-c2ccccc2)sc2ccccc12
99	100	N#Cc1ccccc1-c1sc2ccccc2c1N1CCCCC1
115	–	N#Cc1c(-c2cccc(Cl)c2)sc2ccccc12
101	87	N#Cc1ccccc1-c1c(OCC(F)(F)F)sc2ccccc12
37	99	COc1ccc(-c2sc3ccccc3c2C=O)cc1
78	97	COc1ccc(-c2sc3ccccc3c2OC)cc1
80	87	COc1c(-c2ccccc2)sc2ccccc12
9	–	O=Cc1c(-c2ccc(Cl)cc2)sc2ccccc12
63	97	O=Cc1c(-c2ccccc2Cl)sc2ccccc12
148	76	NCc1c(-c2ccccc2)sc2ccccc12
92	105	N#Cc1ccc(-c2sc3ccccc3c2C=O)cc1
94	–	N#Cc1c(-c2ccccn2)sc2ccccc12
101	79	N#Cc1ccccc1-c1sc2ccccc2c1Oc1ccc(Cl)cc1
82	83	CN(C)c1ccc(-c2sc3ccccc3c2C#N)cc1

Activity [1] [%]	Activity (Sus scrofa) [%]	SMILES
97	–	COc1cccc(-c2sc3ccccc3c2C#N)c1
57	79	COc1c(-c2ccccc2C#N)sc2ccccc12
102	–	COc1c(-c2ccc3ccccc3c2)sc2ccccc12
94	–	COc1ccc(-c2sc3ccccc3c2C#N)cc1
76	–	N#Cc1c(-c2ccccc2)sc2ccccc12
134	84	CN(C)c1cccc(-c2sc3ccccc3c2CN)c1
112	44	COc1c(-c2cccnc2)sc2ccccc12
122	84	FC(F)(F)Cc1c(-c2cccnc2)sc2ccccc12
115	–	N#Cc1sc2ccccc2c1-c1ccc(C(F)(F)F)cc1
62	95	O=Cc1c(-c2cccc(Cl)c2)sc2ccccc12
5	85	Cc1ccccc1-c1sc2ccccc2c1C#N
95	–	N#Cc1c(-c2cnc3ccccc3c2)sc2ccccc12
106	–	N#Cc1c(-c2cccnc2)sc2ccccc12
120	–	N#Cc1sc2ccccc2c1-c1cccnc1
69	–	N#Cc1c(-c2ccc(Cl)cc2)sc2ccccc12

More lines, now with the values behind:

SMILES	Activity [1] [%]	Activity (Sus scrofa) [%]
FC(F)(F)COc1sc2ccccc2c1-c1cccnc1	102	97
N#Cc1ccc(Oc2c(-c3ccccc3C#N)sc3ccccc23)cc1	82	97
COc1ccc(C(=O)c2c(-c3ccc(OC)cc3[N+](=O)[O-])sc3ccccc23)cc1	95	100
Fc1ccc(Oc2csc3ccccc23)cc1	104	78
N#Cc1cc2ccccc2s1	103	105
c1ccc2c(N3CCOCC3)csc2c1	108	99
O=C(c1ccccc1)c1csc2ccccc12	43	80
O=Cc1c(-c2ccccc2[N+](=O)[O-])sc2ccccc12	116	78
N#Cc1ccc(Oc2csc3ccccc23)cc1	87	85
COc1ccc(Oc2c[s+]([O-])c3ccccc23)cc1 (stereo not given)	107	100
COc1c(-c2cnc3ccccc3c2)sc2ccccc12	64	86
N#Cc1ccc(Oc2c[s+]([O-])c3ccccc23)cc1 (stereo not given)	106	67
COc1ccc(-c2sc3ccccc3c2C(=O)c2cc(OC)c(OC)c(OC)c2)c([N+](=O)[O-])c1	124	92
COc1ccc(-c2csc3ccccc23)cc1	100	–
COc1ccc(-c2sc3ccccc3c2N2CCCCC2)cc1	106	91
O=Cc1c(-c2ccc(C(F)(F)F)cc2)sc2ccccc12	30	80
COc1ccc(-c2cc3ccccc3s2)c([N+](=O)[O-])c1	99	96
COc1ccccc1C(=O)c1c(-c2ccccc2[N+](=O)[O-])sc2ccccc12	92	98
COC(=O)C(Cc1c(-c2ccc(C#N)cc2)sc2ccccc12)NCc1ccccc1 (stereo not given)	115	–
N#Cc1ccccc1-c1sc2ccccc2c1Oc1ccc(F)cc1	66	85
N#Cc1csc2ccccc12	92	92
c1ccc(-c2cc3ccccc3s2)nc1	119	94
N#Cc1ccccc1-c1sc2ccccc2c1Oc1ccccc1	110	91

SMILES	Activity [1] [%]	Activity (Sus scrofa) [%]
COc1cccc(C(=O)c2c(-c3ccccc3[N+](=O)[O-])sc3ccccc23)c1	98	96
COc1ccc(Oc2c(-c3ccccc3C#N)sc3ccccc23)cc1	106	98
COC(=O)C(Cc1c(-c2ccc(C(F)(F)F)cc2)sc2ccccc12)NCc1ccccc1 (stereo not given)	63	–
[O-][s+]1cc(Br)c2ccccc21 (stereo not given)	105	100
COC(=O)/C(=C\c1c(-c2ccc(C#N)cc2)sc2ccccc12)NCc1ccccc1	108	–
Nc1ccccc1-c1cc2ccccc2s1	93	70
[O-][s+]1cc(Oc2ccc(Cl)cc2)c2ccccc21 (stereo not given)	122	103
COc1c(-c2ccccn2)sc2ccccc12	99	90
COc1ccc(-c2sc3ccccc3c2C(=O)c2cc(OC)c(O)c(OC)c2)c([N+](=O)[O-])c1	125	95
Ic1cc2ccccc2s1	41	54
COc1ccc(-c2sc3ccccc3c2C(=O)c2ccccc2)c([N+](=O)[O-])c1	114	97
O=[N+]([O-])c1ccccc1-c1cc2ccccc2s1	121	86
c1ccc(Oc2csc3ccccc23)cc1	104	89
O=Cc1c(-c2cnc3ccccc3c2)sc2ccccc12	110	–
COc1ccc(C(=O)c2c(-c3ccc(OC)cc3)sc3ccccc23)cc1	70	108
N#Cc1ccccc1-c1sc2ccccc2c1C(=O)c1ccccc1	91	92
[O-][s+]1cc(Oc2ccc(F)cc2)c2ccccc21 (stereo not given)	109	79
COc1cc(Oc2c[s+]([O-])c3ccccc23)cc(OC)c1OC (stereo not given)	127	101
Clc1ccc(Oc2csc3ccccc23)cc1	107	94
c1ccc2c(N3CCCCC3)csc2c1	92	80
COc1ccc(-c2sc3ccccc3c2CN)c(OC)c1OC	142	94
CN1CCN(c2csc3ccccc23)CC1	107	97
O=Cc1ccc(Oc2csc3ccccc23)cc1	9	–
